# The source made the active and inactive calls.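 How the source made its calls, unless noted: active means viability at or below 30% in both replicate assays; inconclusive means viability at or below 30% in just one of the two assays; inactive means the rest.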
# How the values were obtained:
# [1] = Her2 expression decrease, cell viability multiplex – SKBR3 breast tumor cells, AlphaScreen, ATP viability, primary screen (AID 461;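 active means Her2 level under about 52% in both replicate screens, with viability over 70% of control, limit read from the data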;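 on Her2 level: lower value means less Her2 protein in the cells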;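 on viability: percent of carrier control wells set as 100% viability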); conditions: SKBR3 Her2 protein level, 18-24 h, measured here: SKBR3 viability, ATP luminescence, at 10 µM
# [2] = target: Receptor tyrosine-protein kinase erbB-2 (Homo sapiens) (UniProt P04626); assay: as above; conditions: 18-24 h, at 10 µM, stronger effect = lower value
# [3] = reduced viability of SK-BR-3 breast cancer cells – cell-based, 24 h, human, pilot screen (AID 572;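 active means viability at or below 10% of carrier control in both of two separate runs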;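 further: compound exposure lasted between 18 and 24 h rather than exactly 24 h; 100% = carrier-treated control wells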); conditions: SK-BR-3 viability, CellTiter-Glo luminescence, at 10 µM, stronger effect = lower value
# [4] = HUVEC growth inhibition – cell-based, human, primary screen (AID 575); conditions: HUVEC proliferation, CellTiter-Glo luminescence, 72 h; at 10 µM; stronger effect = lower value;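 further: 100% = median of untreated cell wells with 0.1% DMSO on each plate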
# Summary of the method: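 Assay system: Primary human umbilical vein endothelial cells | Quantity: 1250 cells per well | Medium: Supplemented EBM, 2% fetal bovine serum | Detection: CellTiter-Glo luminescence measuring cellular ATP | Read-out: % viability vs DMSO wells | Plate: Collagen-coated 384-well format | Times: 72 h exposure, 37 °C, 5% CO2, 30 min RT equilibration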
# [5] = H69AR cell proliferation blockers – human, duplicate replicates, primary screen (AID 580;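 active means viability at or under a set limit in both replicates, limit being median viability minus 3 SD, cut at about 48% in these data, passing the limit was not always enough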;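 further: 100% = mean luminescence of untreated wells and 0% = no signal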); conditions: H69AR lung tumor cells viability, ATP luminescence, 72 h; at 10 µM; stronger effect = lower value
# [6] = MRP1 drug-resistance reversers in H69AR cells – cell-based, doxorubicin co-treatment, pilot screen (AID 601;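 active means viability loss from added drug above about 55%, and viability with drug at most 40%, in both replicates, limit read from the data, passing the limit was not always enough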); conditions: CellTiter-Glo, 72 h, at 10 µM; for differential viability (reversal): stronger effect = higher value
# [7] = yeast transport mutant growth inhibition pilot in 384-well plates, post-Golgi transport modulator project (AID 636; in the data active means inhibition above about 31%); conditions: absorbance 615 nm, about 18 h, stronger effect = higher value
# [8] = growth suppression of yeast trafficking mutant, preliminary HTS, modulators of trafficking downstream of Golgi apparatus project, 1536-format plate, OD 615 nm (AID 637; in the data active means inhibition above about 30%); conditions: yeast transport mutant growth, absorbance 615 nm, 18 h; stronger effect = higher value
# [9] = H69AR cells + 2 uM doxorubicin, measured here: viability with 2 uM doxorubicin, stronger effect = lower value
# [10] = H69AR cells, compound alone cytotoxicity
# Receptor tyrosine-protein kinase erbB-2 (Homo sapiens), sequence (P04626 whole entry, looked up): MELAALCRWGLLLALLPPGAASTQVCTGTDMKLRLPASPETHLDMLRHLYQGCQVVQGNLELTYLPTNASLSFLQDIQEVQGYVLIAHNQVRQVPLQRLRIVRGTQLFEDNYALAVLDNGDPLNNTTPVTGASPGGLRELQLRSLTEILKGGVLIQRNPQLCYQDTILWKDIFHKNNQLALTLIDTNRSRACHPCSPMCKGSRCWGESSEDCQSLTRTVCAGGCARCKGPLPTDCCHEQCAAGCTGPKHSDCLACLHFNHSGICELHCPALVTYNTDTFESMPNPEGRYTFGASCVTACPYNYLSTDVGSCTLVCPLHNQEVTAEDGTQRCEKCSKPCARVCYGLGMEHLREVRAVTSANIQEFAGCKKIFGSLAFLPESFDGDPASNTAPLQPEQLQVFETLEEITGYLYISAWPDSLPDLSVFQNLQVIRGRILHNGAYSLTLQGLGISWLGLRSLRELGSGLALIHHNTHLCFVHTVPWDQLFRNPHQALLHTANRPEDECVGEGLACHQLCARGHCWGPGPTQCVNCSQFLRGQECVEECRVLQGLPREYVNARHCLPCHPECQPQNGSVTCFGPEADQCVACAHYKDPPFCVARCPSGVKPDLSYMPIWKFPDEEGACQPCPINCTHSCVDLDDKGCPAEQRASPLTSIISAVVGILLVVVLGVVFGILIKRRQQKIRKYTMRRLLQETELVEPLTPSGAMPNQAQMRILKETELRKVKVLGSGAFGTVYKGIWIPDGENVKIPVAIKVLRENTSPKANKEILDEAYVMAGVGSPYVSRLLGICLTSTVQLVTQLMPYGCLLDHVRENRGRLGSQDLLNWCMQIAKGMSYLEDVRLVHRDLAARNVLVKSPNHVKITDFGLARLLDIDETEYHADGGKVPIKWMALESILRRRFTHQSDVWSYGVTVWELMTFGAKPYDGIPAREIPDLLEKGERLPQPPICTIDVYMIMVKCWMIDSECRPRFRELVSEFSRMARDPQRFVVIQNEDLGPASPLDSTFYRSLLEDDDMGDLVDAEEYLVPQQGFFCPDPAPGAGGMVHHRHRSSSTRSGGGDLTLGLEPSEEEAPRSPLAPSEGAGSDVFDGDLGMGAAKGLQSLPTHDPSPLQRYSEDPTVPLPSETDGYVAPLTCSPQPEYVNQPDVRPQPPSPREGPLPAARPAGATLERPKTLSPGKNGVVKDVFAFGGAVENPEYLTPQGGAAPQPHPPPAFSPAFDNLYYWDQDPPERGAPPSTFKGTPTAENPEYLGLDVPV
SMILES,viability [1] [%],Her2 level [2],viability [3],viability [4],viability [5],differential viability (reversal) ([6]; H69AR cells + 2 uM doxorubicin),"viability [6, 9] [%]","viability [6, 10] [%]",inhibition [7],inhibition [8]
O=C(Cn1cnc2c(oc3ccccc32)c1=O)N1CCN(c2ccccc2)CC1,95,91.5% (inactive),95% (inactive),91.6% (inactive),84.9% (inactive),-2.86% (inactive),87.7,84.9,-0.66% (inactive),3.65% (inactive)
COc1ccc(S(=O)(=O)Nc2ccc(S(=O)(=O)N3CCCCC3)cc2)cc1OC,92,100% (inactive),92% (inactive),95.8% (inactive),91.3% (inactive),-3.68% (inactive),94.9,91.3,0.13% (inactive),-2% (inactive)
Cn1c(=O)c(C(=O)Nc2cccnc2)c(O)c2ccccc21,81,59.5% (inactive),81% (inactive),105% (inactive),88.4% (inactive),-9.81% (inactive),98.2,88.4,-3.65% (inactive),2.46% (inactive)
Oc1c(Cl)cc(Cl)cc1CNc1ccc(Br)cn1,100,88% (inactive),100% (inactive),74.8% (inactive),93.2% (inactive),-3.58% (inactive),96.8,93.2,1.58% (inactive),13.4% (inactive)
CC(C)(C)NC(=O)Cn1nnnc1-c1nonc1N,93,94.5% (inactive),93% (inactive),109% (inactive),105% (inactive),13.3% (inactive),91.3,105,-6.53% (inactive),5.25% (inactive)
COc1ccc2[nH]c(=O)c(CNC3CCCCC3)cc2c1,101,93% (inactive),101% (inactive),115% (inactive),89.5% (inactive),5% (inactive),84.5,89.5,-4.16% (inactive),0.5% (inactive)
c1ccc(N=P(c2nc3ccccc3o2)(N2CCOCC2)N2CCOCC2)cc1,119,89.5% (inactive),119% (inactive),104% (inactive),91.4% (inactive),1.96% (inactive),89.4,91.4,-4.27% (inactive),7.26% (inactive)
CCOc1ccc(Nc2nc(Cc3nnc(SCC(N)=O)o3)cs2)cc1,106,88% (inactive),106% (inactive),89.8% (inactive),93.6% (inactive),13.2% (inactive),80.4,93.6,-6.1% (inactive),-2.7% (inactive)
Cc1nc(/N=C(\N)Nc2ccccc2)nc2ccccc12,91.5,67.5% (inactive),91.5% (inactive),74.5% (inactive),78.7% (inactive),-21% (inactive),99.7,78.7,-0.26% (inactive),10.5% (inactive)
Cc1ccc(Nc2nc(CSc3nnnn3C)cs2)cc1,101,96% (inactive),101% (inactive),95.3% (inactive),113% (inactive),25.7% (inactive),87.4,113,-7.24% (inactive),-1.45% (inactive)
CN(C)C(=O)N1CCC(C(=O)NC2CCCCCCC2)CC1,90,112% (inactive),90% (inactive),105% (inactive),92.9% (inactive),-1.97% (inactive),94.8,92.9,-3.21% (inactive),7% (inactive)
C=CCc1cccc2cc(C(=O)NCc3cccnc3)c(=O)oc12,97.5,112% (inactive),97.5% (inactive),95% (inactive),95% (inactive),4.88% (inactive),90.1,95,-0.52% (inactive),-9.33% (inactive)
CCOC(=O)N1CCC(O)(c2cc(C)c(C)cc2C)CC1,102,95.5% (inactive),102% (inactive),109% (inactive),99.4% (inactive),9.24% (inactive),90.2,99.4,-4.19% (inactive),-5% (inactive)
CCOc1ccc(NCCC(=O)c2ccc3c(c2)OCO3)cc1,90,84.5% (inactive),90% (inactive),75.7% (inactive),66.1% (inactive),-13.5% (inactive),79.6,66.1,-6.71% (inactive),-5.5% (inactive)

# From PubChem BioAssay
